Reference: ChEMBL document CHEMBL2150947, “Pyrazolopyridine inhibitors of B-Raf(V600E). Part 4: rational design and kinase selectivity profile of cell potent type II inhibitors” (Bioorg Med Chem Lett, 2012)

Tests used:
[1] = biological target: T1, Serine/threonine-protein kinase B-raf (Homo sapiens, UniProt P15056, V600E); assay: Inhibition of full length B-Raf V600E mutant
[2] = biological target: T1, Serine/threonine-protein kinase B-raf; assay: Inhibition of B-Raf V600E mutant in human Malme-3M cells assessed as ERK phosphorylation; format: cell-based
How it was run: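 Mechanistic cellular read-out: inhibition of basal ERK phosphorylation in Malme-3M melanoma cells; IC50 taken as the mean of at least two experiments.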

T1 sequence (P15056 2-766 V600E limits assumed): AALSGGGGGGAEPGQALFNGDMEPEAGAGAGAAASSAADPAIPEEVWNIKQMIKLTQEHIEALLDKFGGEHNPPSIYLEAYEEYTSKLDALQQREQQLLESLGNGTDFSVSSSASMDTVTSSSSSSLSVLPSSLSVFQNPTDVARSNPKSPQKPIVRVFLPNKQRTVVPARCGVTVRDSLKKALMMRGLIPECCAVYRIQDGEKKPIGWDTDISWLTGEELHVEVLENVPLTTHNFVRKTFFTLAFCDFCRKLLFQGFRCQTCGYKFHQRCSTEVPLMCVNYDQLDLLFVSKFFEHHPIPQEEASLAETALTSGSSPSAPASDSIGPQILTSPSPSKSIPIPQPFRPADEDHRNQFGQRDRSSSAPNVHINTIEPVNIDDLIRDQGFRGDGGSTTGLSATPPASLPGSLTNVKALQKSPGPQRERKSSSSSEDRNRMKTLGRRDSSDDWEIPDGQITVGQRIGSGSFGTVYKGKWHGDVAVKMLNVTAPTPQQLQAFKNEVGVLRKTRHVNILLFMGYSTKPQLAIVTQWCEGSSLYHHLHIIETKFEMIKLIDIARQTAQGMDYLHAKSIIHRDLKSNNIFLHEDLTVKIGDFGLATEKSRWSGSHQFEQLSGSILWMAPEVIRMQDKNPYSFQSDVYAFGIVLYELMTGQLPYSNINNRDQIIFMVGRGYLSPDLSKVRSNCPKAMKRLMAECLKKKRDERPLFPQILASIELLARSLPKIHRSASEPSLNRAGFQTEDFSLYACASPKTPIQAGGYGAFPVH

Row | Compound | IC50 [1] | IC50 [2]
1 | CC(C)(C#N)c1cccc(C(=O)Nc2ccc(F)c(C(=O)Nc3cnc4[nH]ncc4c3)c2F)c1 | 3.5 nM | 430 nM
2 | CC(C)(C#N)c1cccc(C(=O)Nc2ccc(F)c(C(=O)Nc3cnc4[nH]nc(C5CC5)c4c3)c2F)c1 | 3 nM | 520 nM
3 | COc1n[nH]c2ncc(NC(=O)c3c(F)ccc(NC(=O)c4cccc(C(C)(C)C#N)c4)c3F)cc12 | – | 180 nM
4 | COc1n[nH]c2ncc(NC(=O)c3c(F)ccc(NC(=O)c4ccccc4)c3F)cc12 | 39 nM | > 12000 nM
5 | COc1n[nH]c2ncc(NC(=O)c3cccc(NC(=O)c4cccc(C(C)(C)C#N)c4)c3)cc12 | 0.9 nM | 140 nM
6 | O=C(Nc1ccccc1)Nc1cccc(C(=O)Nc2cnc3[nH]ncc3c2)c1 | 0.7 nM | > 10000 nM
7 | CC(C)(C#N)c1cccc(C(=O)Nc2ccc(F)c(C(=O)Nc3cnc4[nH]ccc4c3)c2F)c1 | 6.8 nM | 440 nM
8 | COc1n[nH]c2ncc(NC(=O)c3cccc(NC(=O)c4cccc(C(C)(C)C#N)c4)c3F)cc12 | 5.1 nM | 1800 nM
9 | COc1n[nH]c2ncc(NC(=O)c3cccc(C(=O)Nc4ccccc4)c3)cc12 | 80 nM | > 10000 nM

Other lines, results leading:

Row | IC50 [1] | IC50 [2] | Compound
10 | 6.6 nM | 52 nM | COc1n[nH]c2ncc(NC(=O)c3cc(C(=O)Nc4cccc(C(F)(F)F)c4)ccc3C)cc12
11 | 1 nM | 20 nM | COc1n[nH]c2ncc(NC(=O)c3cc(NC(=O)c4cccc(C(C)(C)C#N)c4)ccc3F)cc12
12 | 1.2 nM | 22 nM | COc1n[nH]c2ncc(NC(=O)c3cc(NC(=O)c4cccc(C(C)(C)C#N)c4)ccc3Cl)cc12
13 | 1.3 nM | 96 nM | COc1n[nH]c2ncc(NC(=O)c3cc(NC(=O)c4ccc(Cl)c(C(F)(F)F)c4)ccc3F)cc12
14 | 1.9 nM | 18 nM | COc1n[nH]c2ncc(NC(=O)c3cc(NC(=O)c4cccc(C(C)(C)C#N)c4)ccc3C)cc12
